Test results from ChEMBL document CHEMBL1123228, “Enantiomers of 3-(3,4-dihydroxyphenyl)- and 3-(3-hydroxyphenyl)-N-n-propylpiperidine: central pre- and postsynaptic dopaminergic effects and pharmacokinetics” (J Med Chem, 1986).

Tests used:
Rattus norvegicus [1] = experiment: Motor activity effect in reserpinized rat with tropolone pretreatment at 5 umol/kg, sc expressed as accumulation counts 0-30 min after treatment; format: functional
Method in brief: (§1)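 Male Sprague-Dawley rats given reserpine 5 mg/kg ip 18 h before; some also given tropolone 50 mg/kg 30 min before. Compound given sc in the neck, or ip where stated. Locomotion recorded by photocell motility meters, one rat per cage, as accumulated counts over 0–30 min, mean ± SEM.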

Rattus norvegicus [2] = experiment: Presynaptic activity at the level of DA metabolism was determined at dose 45 umol/kg on striatal level of HVA; format: functional
Method in brief: (§2)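 Female Wistar rats given 45 μmol/kg sc; striatal DOPAC and HVA measured by HPLC with electrochemical detection, compared with saline controls by Student's t test.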

Rattus norvegicus [3] = experiment: Level of compound in rat striatum by pretreatment of tropolone (50 mg/kg, ip, 30min) at dose 8 umol/kg; format: functional, organism-based
Method in brief: (§3)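 Female Wistar rats (170–200 g), compound sc in saline (1 mL/kg), killed 60 min later, with or without tropolone (50 mg/kg ip) before dosing. Striatum, cerebellum and cortex were extracted in perchloric acid, cleaned on Sephadex G10 and analysed by HPLC-ECD (pH 4.0, 15% methanol, 600 mV). Recovery-corrected, n = 3.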

Rattus norvegicus [4] = experiment: Level of compound in rat cortex at dose 40 umol/kg; format: functional, organism-based; method in brief: as §3
Rattus norvegicus [5] = experiment: Level of compound in rat striatum in the absence of tropolone at dose 40 umol/kg; format: functional, organism-based; method in brief: as §3
Rattus norvegicus [6] = experiment: Level of compound in rat cerebellum in the absence of tropolone at dose 8 umol/kg; format: functional, organism-based; method in brief: as §3
D(2) dopamine receptor = D(2) dopamine receptor (Rattus norvegicus, UniProt P61169); experiment: In vitro affinity against Dopamine receptor D2 using [3H]DP-5,6-ADTN radioligand in rat striatal homogenate.
Chain of D(2) dopamine receptor (P61169 whole entry): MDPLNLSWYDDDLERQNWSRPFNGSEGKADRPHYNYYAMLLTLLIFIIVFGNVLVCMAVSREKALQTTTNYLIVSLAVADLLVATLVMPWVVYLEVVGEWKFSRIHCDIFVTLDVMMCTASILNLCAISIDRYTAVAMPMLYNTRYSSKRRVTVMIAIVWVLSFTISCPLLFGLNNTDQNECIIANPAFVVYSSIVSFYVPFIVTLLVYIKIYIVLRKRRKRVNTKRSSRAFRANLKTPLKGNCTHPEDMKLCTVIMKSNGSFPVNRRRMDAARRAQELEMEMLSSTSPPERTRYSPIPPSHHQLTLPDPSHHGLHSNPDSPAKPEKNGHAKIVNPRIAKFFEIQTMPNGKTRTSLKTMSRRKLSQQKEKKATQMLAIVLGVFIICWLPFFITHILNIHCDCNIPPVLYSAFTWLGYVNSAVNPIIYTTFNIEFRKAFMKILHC

Rattus norvegicus [7] = experiment: Presynaptic activity at the level of DA metabolism was determined at dose 45 umol/kg on striatal level of DOPAC; format: functional; method in brief: as §2
Rattus norvegicus [8] = experiment: Level of compound in rat cerebellum by pretreatment of tropolone (50 mg/kg, ip, 30min) at dose 40 umol/kg; format: functional, organism-based; method in brief: as §3
[9] = system: catechol-O-methyl transferase; experiment: Michaelis-Menten constant was measured for O-methylation (probably meta) by catechol-O-methyl transferase; format: ADME
Method in brief: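 Crude rat liver COMT (105000g supernatant) at 37°C for 15 min with 0.1–0.00125 mM substrate, S-adenosyl-L-methionine, 10 mM MgCl2 and 50 mM phosphate pH 7.4 (final). Reaction stopped with perchloric acid; O-methyl product measured by HPLC-ECD. Km from Lineweaver-Burk plots, four experiments, each concentration in triplicate.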

Rattus norvegicus [10] = experiment: Level of compound in rat striatum by pretreatment of tropolone (50 mg/kg, ip, 30min) at dose 40 umol/kg; format: functional, organism-based; method in brief: as §3
Rattus norvegicus [11] = species: Rattus norvegicus; experiment: Dopa accumulation was evaluated in limbic system of male Sprague-Dawley rat; format: functional
Method in brief: (§4)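 Male Sprague-Dawley rats, 200–300 g; drug in saline given sc after NSD 1015 decarboxylase inhibition; Dopa measured by HPLC with electrochemical detection. Dose-response curves from four to six dose levels per substance and brain area; ED50 estimated as the dose giving half-maximal decrease of Dopa level.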

Rattus norvegicus [12] = experiment: Level of compound in rat cortex by pretreatment of tropolone (50 mg/kg, ip, 30min) at dose 8 umol/kg; format: functional, organism-based; method in brief: as §3
Rattus norvegicus [13] = experiment: Level of compound in rat cerebellum in the absence of tropolone at dose 40 umol/kg; format: functional, organism-based; method in brief: as §3
Rattus norvegicus [14] = experiment: Level of compound in rat cortex by pretreatment of tropolone (50 mg/kg, ip, 30min) at dose 40 umol/kg; format: functional, organism-based; method in brief: as §3
D(1A) dopamine receptor = D(1A) dopamine receptor (Rattus norvegicus, UniProt P18901); experiment: In vitro affinity against Dopamine receptor D1 using [3H]SCH-23390 radioligand in rat striatal homogenate.
Chain of D(1A) dopamine receptor (P18901 whole entry): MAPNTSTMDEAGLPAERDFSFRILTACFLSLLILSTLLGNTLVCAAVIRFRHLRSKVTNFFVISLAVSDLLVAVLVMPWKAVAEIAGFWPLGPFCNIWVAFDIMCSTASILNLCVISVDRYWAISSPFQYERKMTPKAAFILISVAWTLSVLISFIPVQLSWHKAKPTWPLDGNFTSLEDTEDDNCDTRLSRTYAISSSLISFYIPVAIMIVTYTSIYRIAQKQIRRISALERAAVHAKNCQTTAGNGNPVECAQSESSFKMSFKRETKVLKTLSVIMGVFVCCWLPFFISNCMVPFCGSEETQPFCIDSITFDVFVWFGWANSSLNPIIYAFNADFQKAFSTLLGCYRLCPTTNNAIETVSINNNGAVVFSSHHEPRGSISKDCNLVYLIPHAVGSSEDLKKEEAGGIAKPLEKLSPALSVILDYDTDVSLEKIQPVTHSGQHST

Rattus norvegicus [15] = species: Rattus norvegicus; experiment: Maximal cAMP production in rat striatal homogenates.; format: functional
Method in brief: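 cAMP formation in rat striatal homogenates was read with an automated adenylate cyclase assay.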

Rattus norvegicus [16] = experiment: Level of compound in rat striatum at dose 8 umol/kg; format: functional, organism-based; method in brief: as §3
Rattus norvegicus [17] = experiment: Level of compound in rat cortex in the absence of tropolone at dose 40 umol/kg; format: functional, organism-based; method in brief: as §3
Rattus norvegicus [18] = experiment: Level of compound in rat cortex at dose 8 umol/kg; format: functional, organism-based; method in brief: as §3
Rattus norvegicus [19] = experiment: Level of compound in rat cerebellum by pretreatment of tropolone (50 mg/kg, ip, 30min) at dose 8 umol/kg; format: functional, organism-based; method in brief: as §3
[20] = Michaelis-Menten constant was measured against adenylate cyclase stimulation of cAMP formation in striatal homogenates; format: ADME, tissue-based; settings: tissue homogenate
Rattus norvegicus [21] = experiment: Level of compound in rat striatum at dose 40 umol/kg; format: functional, organism-based; method in brief: as §3
Rattus norvegicus [22] = experiment: Level of compound in rat cerebellum at dose 40 umol/kg; format: functional, organism-based; method in brief: as §3
Rattus norvegicus [23] = experiment: Level of compound in rat cortex in the absence of tropolone at dose 8 umol/kg; format: functional, organism-based; method in brief: as §3
Rattus norvegicus [24] = species: Rattus norvegicus; experiment: Dopa accumulation was evaluated in corpus striatum of male Sprague-Dawley rat; format: functional; method in brief: as §4
[25] = Ratio of Vmax/Km was measured; format: ADME
Method in brief: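 Crude COMT from rat liver (KCl homogenate, 105000g supernatant). Incubated at 37 °C in 50 mM phosphate buffer pH 7.4 with 10 mM MgCl2, S-adenosyl-L-methionine ([…] as printed), and substrate at 0.1–0.00125 mM (final concentrations), 15 min. Stopped with perchloric acid; the O-methylated product was measured by HPLC-electrochemical detection. Km and Vmax from Lineweaver-Burk plots of four experiments, each concentration run in triplicate.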

Rattus norvegicus [26] = experiment: Level of compound in rat cerebellum at dose 8 umol/kg; format: functional, organism-based; method in brief: as §3
Rattus norvegicus [27] = experiment: Motor activity effect in reserpinized rat at 50 umol/kg, sc expressed as accumulation counts 0-30 min after treatment; format: functional; method in brief: as §1
Rattus norvegicus [28] = experiment: Motor activity effect in reserpinized rat at 13 umol/kg, sc expressed as accumulation counts 0-30 min after treatment; format: functional
Rattus norvegicus [29] = experiment: Level of compound 5 in rat cortex at dose 45 umol/kg administered intraperitoneally; format: functional, organism-based
Method in brief: (§5)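 Female Wistar rats (170–200 g) given 45 μmol/kg ip or sc, killed 60 min later. Striatum, cerebellum and cortex were frozen and homogenised in 0.1 M perchloric acid, purified on Sephadex G10 and analysed by HPLC-ECD. O-methyl metabolite was read at 27% methanol and 750 mV. Values pmol/g tissue, n = 3.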

Rattus norvegicus [30] = experiment: Level of compound 5 in rat striatum at dose 45 umol/kg administered subcutaneously; format: functional, organism-based; method in brief: as §5
Rattus norvegicus [31] = experiment: Level of compound 5 in rat cerebellum at dose 45 umol/kg administered intraperitoneally; format: functional, organism-based; method in brief: as §5
Rattus norvegicus [32] = experiment: Level of compound in rat cortex at dose 45 umol/kg administered intraperitoneally; format: functional, organism-based; method in brief: as §5
Rattus norvegicus [33] = experiment: Level of compound in rat striatum at dose 45 umol/kg administered subcutaneously.; format: functional, organism-based; method in brief: as §5
Rattus norvegicus [34] = experiment: Level of compound in rat intraperitoneally; format: functional, organism-based
Rattus norvegicus [35] = experiment: Level of compound 5 in rat cortex at dose 45 umol/kg administered subcutaneously; format: functional, organism-based; method in brief: as §5
Rattus norvegicus [36] = experiment: Level of compound 5 in rat cerebellum at dose 45 umol/kg administered subcutaneously; format: functional, organism-based; method in brief: as §5
Rattus norvegicus [37] = experiment: Level of compound 5 in rat intraperitoneally; format: functional, organism-based; method in brief: as §5
Rattus norvegicus [38] = experiment: Level of compound in rat cerebellum at dose 45 umol/kg administered subcutaneously; format: functional, organism-based; method in brief: as §5
Rattus norvegicus [39] = experiment: Level of compound in rat cortex at dose 45 umol/kg administered subcutaneously; format: functional, organism-based; method in brief: as §5
Rattus norvegicus [40] = experiment: Level of compound in rat cerebellum at dose 45 umol/kg administered intraperitoneally; format: functional, organism-based; method in brief: as §5
Rattus norvegicus [41] = experiment: Level of compound in rat striatum at dose 45 umol/kg administered subcutaneously; format: functional, organism-based; method in brief: as §5
Rattus norvegicus [42] = experiment: Motor activity effect in reserpinized rat with tropolone pretreatment at 50 umol/kg, ip expressed as accumulation counts 0-30 min after treatment; format: functional; method in brief: as §1
Rattus norvegicus [43] = experiment: Motor activity effect in reserpinized rat at 213 umol/kg, sc expressed as accumulation counts 0-30 min after treatment; format: functional
Rattus norvegicus [44] = experiment: Motor activity effect in reserpinized rat with tropolone pretreatment at 10 umol/kg, ip expressed as accumulation counts 0-30 min after treatment; format: functional; method in brief: as §1

Compound: CCCN1CCC[C@H](c2ccc(O)c(O)c2)C1
- Motor activity (Rattus norvegicus [1]): 20
- Control (Rattus norvegicus [2]): 49%
- Level (Rattus norvegicus [3]): 1380 pmol/g
- Level (Rattus norvegicus [4]): 9540 pmol/g
- Level (Rattus norvegicus [5]): 112 pmol/g
- Level (Rattus norvegicus [6]): 22 pmol/g
- Ki (D(2) dopamine receptor): 0.011 µM
- Control (Rattus norvegicus [7]): 65%
- Level (Rattus norvegicus [8]): 7200 pmol/g
- Km [9]: 121 µM
- Level (Rattus norvegicus [10]): 5850 pmol/g
- ED50 (Rattus norvegicus [11]): 6.2 µmol/kg
- Level (Rattus norvegicus [12]): 2050 pmol/g
- Level (Rattus norvegicus [13]): 150 pmol/g
- Level (Rattus norvegicus [14]): 8470 pmol/g
- Ki (D(1A) dopamine receptor): 57.8 µM
- Production (pM (mg of protein)-1) (Rattus norvegicus [15]): 46
- Level (Rattus norvegicus [16]): 1620 pmol/g
- Level (Rattus norvegicus [17]): 227 pmol/g
- Level (Rattus norvegicus [18]): 2750 pmol/g
- Level (Rattus norvegicus [19]): 1910 pmol/g
- Km [20]: 65 µM
- Level (Rattus norvegicus [21]): 6000 pmol/g
- Level (Rattus norvegicus [22]): 4340 pmol/g
- Level (Rattus norvegicus [23]): 18 pmol/g
- ED50 (Rattus norvegicus [24]): 7 µmol/kg
- Ratio [25]: 346
- Level (Rattus norvegicus [26]): 1550 pmol/g
- Motor activity (Rattus norvegicus [27]): 24

Compound: CCCN1CCC[C@H](c2cccc(O)c2)C1
- Motor activity (Rattus norvegicus [28]): 78
- Control (Rattus norvegicus [2]): 32%
- Level (Rattus norvegicus [29]): 243 pmol/g
- Level (Rattus norvegicus [30]): 93 pmol/g
- Control (Rattus norvegicus [7]): 50%
- Level (Rattus norvegicus [31]): 98 pmol/g
- Level (Rattus norvegicus [32]): 7410 pmol/g
- ED50 (Rattus norvegicus [11]): 1 µmol/kg
- Level (Rattus norvegicus [33]): 17600 pmol/g
- Level (Rattus norvegicus [34]): 7040 pmol/g
- Level (Rattus norvegicus [35]): 211 pmol/g
- Level (Rattus norvegicus [36]): 114 pmol/g
- Level (Rattus norvegicus [37]): 151 pmol/g
- Level (Rattus norvegicus [38]): 15200 pmol/g
- Level (Rattus norvegicus [39]): 18300 pmol/g
- ED50 (Rattus norvegicus [24]): 1.3 µmol/kg
- Level (Rattus norvegicus [40]): 4910 pmol/g

Compound: CCCN1CCC[C@@H](c2cccc(O)c2)C1 [PRECLAMOL]
- Control (Rattus norvegicus [2]): 123%
- Level (Rattus norvegicus [29]): 280 pmol/g
- Level (Rattus norvegicus [41]): 20300 pmol/g
- Level (Rattus norvegicus [30]): 89 pmol/g
- Control (Rattus norvegicus [7]): 118%
- Level (Rattus norvegicus [31]): 104 pmol/g
- Level (Rattus norvegicus [32]): 5790 pmol/g
- ED50 (Rattus norvegicus [11]): 0.8 µmol/kg
- Level (Rattus norvegicus [34]): 5380 pmol/g
- Motor activity (Rattus norvegicus [42]): 77
- Level (Rattus norvegicus [35]): 243 pmol/g
- Level (Rattus norvegicus [36]): 174 pmol/g
- Level (Rattus norvegicus [37]): 174 pmol/g
- Level (Rattus norvegicus [38]): 16100 pmol/g
- Level (Rattus norvegicus [39]): 21100 pmol/g
- ED50 (Rattus norvegicus [24]): 1.7 µmol/kg
- Motor activity (Rattus norvegicus [43]): 12
- Level (Rattus norvegicus [40]): 3430 pmol/g
- Motor activity (Rattus norvegicus [44]): 23
